Experimental findings from ChEMBL document CHEMBL1123487, “Zwitterionic 3'-O-acyl derivatives of thymidine 5'-phosphate as potential sources of intracellular thymidine 5'-phosphate in cells in culture” (J Med Chem, 1986) are described below.

Several values for one entry are separate records, joined by “and”; a condition that tells them apart may be missing. Equal values may be shown once.

Data set [1] can be described thus: Compound was evaluated for the Hydrolysis rate in aqueous 50 mM Potassium Phosphate. It counts as ADME. Particulars: aqueous potassium phosphate buffer. In outline: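 5 mM ester in aqueous 50 mM potassium phosphate, pH 7.6, held at 37 °C. Release of free nucleotide followed by paper electrophoresis at pH 3.6 (thymidine release by silica TLC, UV inspection). log(residual ester) plotted against time; t1/2 read graphically from the linear pseudo-first-order plot.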

For data set [2], the system named is L929. The data set can be described thus: Rate of incorporation of [3H]-dC into DNA in mouse L929 cells at 10e-4 concentration; units=cpm/hx 5*10e5 cells. It counts as functional.
Data set [3] relates to L929. The data set can be described thus: Rate of incorporation of [3H]dC into DNA in mouse L929 cells at 10e-4 concentration; units=cpm/hx 5*10e5 cells. It is filed as functional.
Data set [4] has as its system L929. The data set can be described thus: Stimulation of DNA synthesis in L929 cells in the absence of 5'-NH2-dT. It is filed as functional, Mus musculus. In outline:
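L929 cells blocked 3 h with aminopterin medium. 5'-NH2-dT (1.0 mM) was left out of the 2 h recovery medium that held the compound. Labelled with [3H]-dC 1 μCi/mL; TCA-insoluble incorporation (cpm/h per 5×10^5 cells) compared with parallel control cultures.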

Data set [5] concerns L929. The data set is described as follows: Stimulation of DNA synthesis in L929 cells in the presence of 5'-NH2-dT. It counts as functional, Mus musculus.
Data set [6] relates to LM. The data set can be described thus: Effect on DNA synthesis in mouse LM(TK-) cells blocked in DNA synthesis with Aminopterin at 10e-4 M. It is filed as functional. In outline:
(§1)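 LM(TK-) mouse fibroblasts, 5×10^5 or 1×10^6 per 6-cm dish, grown overnight in DMEM/10% FBS at 37 °C, 5% CO2. Blocked 3 h in medium with heat-inactivated serum, aminopterin 1 μg/mL, glycine and hypoxanthine 15 μg/mL each, no 5'-NH2-dT. Compounds diluted from 10 mM stocks in 50% ethanol-water; controls got vehicle. Recovery 2 h, then [3H]-dC 1 μCi/mL for 1–3 h. Cold 5% TCA-insoluble counts in duplicate; enhancement = rate with compound / rate in parallel controls.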

For data set [7], the system named is LM. The data set is described as follows: Effect (10e-4 M) on DNA synthesis in mouse LM(TK-) cells blocked in DNA synthesis with Aminopterin. It is filed as functional. In outline: as §1
The test system of data set [8] is L929. The data set can be described thus: Rate of incorporation of [3H]dC into DNA in mouse L929 cells at 10e-6 concentration; units=cpm/hx 5*10e5 cells. It is filed as functional. Put shortly:
(§2)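 L929 cells seeded at 5×10^5 or 1×10^6 per dish in DMEM/10% FBS, overnight at 37 °C, 5% CO2. Blocked 3 h in medium with heat-inactivated serum, aminopterin 1 μg/mL, glycine and hypoxanthine 15 μg/mL each, and 1.0 mM 5'-NH2-dT. Test agent in the same medium for 2 h, then 1 μCi/mL [3H]dC for 1–3 h. Cold 5% TCA-insoluble counts in duplicate, scaled to cell counts.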

Data set [9] relates to L929. The data set can be described thus: Rate of incorporation of [3H]dC into DNA in mouse L929 cells at 10e-5 concentration; units=cpm/hx 5*10e5 cells. It counts as functional. In outline: as §2
The test system of data set [10] is LM. The data set is described as follows: Effect (10e-5 M) on DNA synthesis in mouse LM(TK-) cells blocked in DNA synthesis with Aminopterin. It counts as functional. Put shortly: as §1
The test system of data set [11] is LM. The data set can be described thus: Effect (10e-3 M) on DNA synthesis in mouse LM(TK-) cells blocked in DNA synthesis with Aminopterin. It is filed as functional. In outline: as §1
Data set [12] has as its system LM. The data set is described as follows: Effect (10e-6 M) on DNA synthesis in mouse LM(TK-) cells blocked in DNA synthesis with Aminopterin. It counts as functional. Put shortly: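 LM(TK-) fibroblasts seeded and cultured overnight. Blocked 3 h in heat-inactivated-serum medium with aminopterin 1 μg/mL, glycine and hypoxanthine 15 μg/mL, no 5'-NH2-dT. Compound diluted from 10 mM stock in 50% ethanol-water and applied 2 h. Then [3H]dC 1 μCi/mL; acid-insoluble radioactivity measured in duplicate. Effect expressed as incorporation rate relative to parallel vehicle controls.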

Turning to `CC(=O)O[C@H]1C[C@H](n2cc(C)c(=O)[nH]c2=O)O[C@@H]1CO`, in data set [1], the half-life was 135 h.

For the compound `CCN(CC)CC[N+](CC)(CC)CCCC(=O)O[C@H]1C[C@H](n2cc(C)c(=O)[nH]c2=O)O[C@@H]1COP(=O)([O-])O`, the half-life in data set [1] is 28 h.

`CCN(CC)CCC[N+](CC)(CC)CCCCC(=O)O[C@H]1C[C@H](n2cc(C)c(=O)[nH]c2=O)O[C@@H]1COP(=O)([O-])O`: the Incorporation rate with L929 [2] is 605 c.p.m. hr-1 and 504 c.p.m. hr-1. This compound also gave a half-life in data set [1] of 74 h.

As to `CCN(CC)CCCC[N+](CC)(CC)CCCCC(=O)O[C@H]1C[C@H](n2cc(C)c(=O)[nH]c2=O)O[C@@H]1COP(=O)([O-])O`, the Incorporation rate with L929 [3] was 782 c.p.m. hr-1 and 821 c.p.m. hr-1.

For the compound `CC[N+](CC)(CC)CC[N+](CC)(CC)CCCCC(=O)O[C@H]1C[C@H](n2cc(C)c(=O)[nH]c2=O)O[C@@H]1COP(=O)([O-])[O-]`, the Incorporation rate was 5462 c.p.m. hr-1 with L929 [4]; 808 c.p.m. hr-1 with L929 [5]; 171 c.p.m. hr-1 with LM [6]; 673 c.p.m. hr-1 and 1103 c.p.m. hr-1 in the data set with L929 [2].

As to `CC[N+](CC)(CC)CCC[N+](CC)(CC)CCCCC(=O)O[C@H]1C[C@H](n2cc(C)c(=O)[nH]c2=O)O[C@@H]1COP(=O)([O-])[O-]`, the half-life in [1] is 72 h.

For `CC[N+](CC)(CC)CCCC[N+](CC)(CC)CCCCC(=O)O[C@H]1C[C@H](n2cc(C)c(=O)[nH]c2=O)O[C@@H]1COP(=O)([O-])[O-]`, the Incorporation rate with L929 [4] is 7462 c.p.m. hr-1; in the data set with L929 [5] it was 1135 c.p.m. hr-1; with L929 [2], 1356 c.p.m. hr-1 and 1299 c.p.m. hr-1; in the data set with LM [7], 204 c.p.m. hr-1 and 147 c.p.m. hr-1. In [1], this compound showed a half-life of 85 h.

As for `CCN(CC)CC[N+](CC)(CC)CCCC(=O)O[C@H]1C[C@H](n2cc(C)c(=O)[nH]c2=O)O[C@@H]1CO.Cl.[Cl-]`, the half-life in [1] was 28 h.

`CC[N+](CC)(CC)CCCC[N+](CC)(CC)CCCCC(=O)O[C@H]1C[C@H](n2cc(C)c(=O)[nH]c2=O)O[C@@H]1CO.[Cl-].[Cl-]`: the half-life in [1] is 87 h. This half-life lies about 3.1-fold higher than the previous one.

On to `Cc1cn([C@H]2C[C@H](O)[C@@H](CO)O2)c(=O)[nH]c1=O` [DOXRIBTIMINE], for which the Incorporation rate with L929 [8] was determined as 465 c.p.m. hr-1; in the data set with L929 [9] it was 2937 c.p.m. hr-1; in the data set with LM [10], 204 c.p.m. hr-1; in the data set on LM [11], 213 c.p.m. hr-1; in the data set on L929 [2], 28200 c.p.m. hr-1; in the data set with LM [12], 185 c.p.m. hr-1. Moreover, in the data set on LM [7], the Incorporation rate is 228 c.p.m. hr-1 and 251 c.p.m. hr-1.

As to `Cc1cn([C@H]2C[C@H](O)[C@@H](COP(=O)(O)O)O2)c(=O)[nH]c1=O` [THYMIDINE MONOPHOSPHATE], the Incorporation rate in the data set with LM [10] is 323 c.p.m. hr-1 and 256 c.p.m. hr-1; in the data set with LM [11], 596 c.p.m. hr-1 and 668 c.p.m. hr-1 and 837 c.p.m. hr-1; with LM [7], 381 c.p.m. hr-1 and 295 c.p.m. hr-1.

Usually half-life stands for the time in which the quantity being followed falls by half. A low value points to fast loss.
